Key:
[1] = Ability to inhibit canine cardiac cAMP phosphodiesterase III
Procedure, shortened: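 Crude enzyme from dog cardiac muscle homogenate, taken by differential centrifugation between 700g and 165000g. Assay at 37 °C with 10^-6 M cAMP plus [3H]cAMP (10^5 cpm/mL), 40 mM Tris pH 8.0, 10 mM MgCl2, 2.5 mM mercaptoethanol, 0.05 mg/mL BSA and 0.1 mg/mL enzyme. AMP and cAMP separated by PEI-cellulose ion-exchange TLC and counted by scintillation. Triplicate, up to 100 μM.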

Canis familiaris [2] = organism: Canis familiaris; experiment: Electrophysiological activity as concentration causing 20 % increase in the functional refractory period of canine ventricular muscle.; design: species or system Canis lupus familiaris, Muscle tissue
Procedure, shortened: (§1)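 Right-ventricle papillary muscle strips (5-6 mm × 1-2 mm) in a 3.5-mL bath, superfused with oxygenated saline at 36 ± 0.5 °C. Diastolic threshold set with 2 ms bipolar stimuli at 4000 ms cycle length. Paced at 4× threshold for 60 min. FRP found at 1000 ms cycle length with a premature S2 after every tenth S1 at shortening intervals. Various concentrations superfused, one compound per strip.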

Felis catus = organism: Felis catus; experiment: Inotropic activity as dose required to cause 20% positive or negative change in contractile force of papillary muscle from cat; assay type: functional, Muscle tissue
Procedure, shortened: (§2)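 Papillary muscle (<1 mm diameter, ≥3 mm long) held isometric at 35 °C in bicarbonate saline (pH 7.3-7.5, 95% O2/5% CO2). Muscles under 500 mg/mm² force discarded. Compounds in water added to the bath at 1:1000, with a 15-min wash between doses. Norepinephrine 10 μM added last as internal standard. Force normalized to cross-sectional area (weight/length). Mean of ≥3 determinations.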

Mustela putorius furo [3] = organism: Mustela putorius furo; experiment: Inotropic activity as dose required to cause 20% positive or negative change in contractile force of papillary muscle from ferret; assay type: functional, Muscle tissue; procedure, shortened: as §2
Mustela putorius furo [4] = organism: Mustela putorius furo; experiment: Inotropic activity as dose required to cause 20% positive or negative change in contractile force of papillary muscle from ferret
Canis familiaris [5] = organism: Canis familiaris; experiment: Electrophysiological activity as concentration of the drug causing 20 % increase in the functional refractory period of canine ventricular muscle.; design: species or system Canis lupus familiaris, Muscle tissue; procedure, shortened: as §1

Row | SMILES | FRP C20 (Canis familiaris [2]) [µM] | CF C20 (Felis catus) [µM] | also measured
1 | Cc1nccn1-c1ccc(-c2cccn3c(C)ncc23)cc1 | 80 | 13 | IC50 [1]: 65 µM
2 | Cc1ncc2n1CCCC2c1ccc(NS(C)(=O)=O)cc1 (configuration not stated) | 80 | – | CF C20 (Mustela putorius furo [3]): 0.8 µM
3 | CCOC(=O)c1nc(O)n2cccc(-c3ccccc3)c12 | – | – | CF C20 (Mustela putorius furo [4]): -10 µM
4 | Cc1nccn1-c1ccc(-c2cccn3c(C)nc(Br)c23)cc1 | – | 1 | IC50 [1]: 30 µM; FRP C20 (Canis familiaris [5]): 17 µM
5 | CSc1ccc(C(=O)c2[nH]c(=O)[nH]c2C)cc1 [ENOXIMONE] | – | 3 | –
6 | CCOc1ccc(-c2cccn3c(C)ncc23)cc1 | – | -100 | –
7 | CCc1nccn1-c1ccc(C2=CCCn3c2cnc3CC)cc1 | 9 | 0.8 | –
8 | CS(=O)(=O)Nc1ccc(-c2cccn3ccnc23)cc1 | 50 | 10 | IC50 [1]: > 1000 µM
9 | C1=C(c2ccc(-n3ccnc3)cc2)c2nccn2CC1 | 100 | 29 | IC50 [1]: 550 µM
10 | Nc1ccc(C2=CCCn3ccnc32)cc1 | – | -5 | –
11 | Cc1ncc2n1CCC=C2c1ccccc1 | – | 10 | –
12 | CC(=O)Nc1ccc(C2=CCCn3c2cnc3C)cc1 | 40 | 10 | –
13 | COC(=O)c1nc(O)n2cccc(-c3ccc(C)cc3)c12 | – | -40 | –
14 | Cc1ncc2n1CCC=C2c1ccc(NS(C)(=O)=O)cc1 | 10 | 2 | –
15 | Nc1ccc(-c2cccn3ccnc23)cc1 | – | 15 | –
16 | CCOc1ccc(C2=CCCn3c2cnc3C)cc1 | 30 | 20 | –
17 | C1=C(c2ccccc2)c2nccn2CC1 | – | -15 | –
18 | Oc1ccc(-c2cccn3ccnc23)cc1 | -18 | 15 | –
19 | c1cc(-c2ccc(-n3ccnc3)cc2)c2nccn2c1 | – | 30 | IC50 [1]: 220 µM
20 | CCCCNC(=O)NC1CCN(c2ncnc3cc(OC)c(OC)cc23)CC1 [BUQUINERAN] | – | – | CF C20 (Mustela putorius furo [3]): 7 µM
21 | Cc1nccn1-c1ccc(C2=CCCn3c2cnc3C)cc1 | 5 | 5 | IC50 [1]: 150 µM
22 | c1ccc(-c2cccn3ccnc23)cc1 | 10 | 1 | –
23 | Cc1ncc2c(-c3ccccc3)cccn12 | – | – | CF C20 (Mustela putorius furo [3]): -20 µM
24 | Cc1ncc2n1CCC=C2c1ccc(O)cc1 | 100 | 30 | –
25 | Cc1ccc(-c2cccn3c(O)ncc23)cc1 | – | 6 | –
26 | Cc1ncc2n1CCC=C2c1ccc(-n2ccnc2)cc1 | 14 | 9 | –
27 | COC(=O)c1nc(O)n2cccc(-c3ccc(-n4ccnc4C)cc3)c12 | – | 30 | –

Reference: ChEMBL document CHEMBL1123799, “Cardiotonic agents. 1. Novel 8-aryl-substituted imidazo[1,2-a]- and -[1,5-a]pyridines and imidazo[1,5-a]pyridinones as potential positive inotropic agents” (J Med Chem, 1987)
